Test results published in PMC10772668 (Clinical and Translational Science, 2023).

How the values were obtained:
Type in all cases: in vivo, human
[1] = Safety, TEAEs, SAD
Method in brief: (§1)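 Safety population: all participants exposed to study drug, followed from first dose to the end‑of‑study visit. Assessments covered physical and neurological exams, AEs, SAEs and AESIs (seizure, ALT ≥2×ULN, QTc ≥500 ms, pregnancy, overdose). Lab, vital‑sign and 12‑lead/Holter ECG abnormalities were also recorded. Coding used MedDRA 23.1 (part 1) or 24.0 (part 2), with severity graded 1–4 per FDA guidance. Counts were summarised per dose group, with placebo pooled.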

[2] = Safety, TEAEs, PK‐CSF; settings: for ALT increase (AESI), one participant: PK‐CSF 10 mg
Method in brief: as §1

[3] = Safety, TEAEs, MAD
Method in brief: as §1

[4] = system: CYP3A4; assay: Plasma 4β‐hydroxycholesterol day 14/day 1 ratio; settings: repeated doses up to 20 mg b.i.d.
Method in brief: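 MAD healthy adults received oral capsules (10 or 20 mg q.d., 15 or 20 mg b.i.d.; fasted) or placebo for 14 days. Plasma 4β‑hydroxycholesterol was measured predose on day 1 and day 14, and day 14/day 1 ratios were calculated. Geometric mean of the log‑transformed ratio with 90% CI was obtained by analysis of covariance, per dose group and overall.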

[5] = Overall safety and tolerability, all study parts
Method in brief: as §1

Potential for CYP3A4 induction [4]: no potential for CYP3A4 induction
Structure (SMILES): CC(C)(C(=O)N1CCOc2c(C#N)cncc2C1)C(F)F [SAR443820]
Any grade ≥3 TEAE, n (%) ([1]; SAD 10 mg (n = 6)): 0 n (%)
Any treatment‐emergent AESI, n (%) ([1]; SAD 10 mg (n = 6)): 0 n (%)
Any treatment‐emergent SAE, n (%) ([1]; SAD 10 mg (n = 6)): 0 n (%)
Any TEAE, n (%) ([1]; SAD 20 mg (n = 6)): 1 (16.7) n (%)
Any grade ≥3 TEAE, n (%) ([1]; SAD 20 mg (n = 6)): 0 n (%)
Any treatment‐emergent AESI, n (%) ([1]; SAD 20 mg (n = 6)): 0 n (%)
Any treatment‐emergent SAE, n (%) ([1]; SAD 20 mg (n = 6)): 0 n (%)
Any TEAE, n (%) ([1]; SAD 30 mg (n = 6)): 3 (50.0) n (%)
Any grade ≥3 TEAE, n (%) ([1]; SAD 30 mg (n = 6)): 0 n (%)
Any treatment‐emergent AESI, n (%) ([1]; SAD 30 mg (n = 6)): 0 n (%)
Any treatment‐emergent SAE, n (%) ([1]; SAD 30 mg (n = 6)): 0 n (%)
Any TEAE, n (%) ([1]; SAD 40 mg (n = 6)): 3 (50.0) n (%)
Any grade ≥3 TEAE, n (%) ([1]; SAD 40 mg (n = 6)): 0 n (%)
Any treatment‐emergent AESI, n (%) ([1]; SAD 40 mg (n = 6)): 0 n (%)
Any treatment‐emergent SAE, n (%) ([1]; SAD 40 mg (n = 6)): 0 n (%)
Any TEAE, n (%) ([2]; PK-CSF 10 mg (n = 6)): 4 (66.7) n (%)
Any grade ≥3 TEAE, n (%) ([2]; PK-CSF 10 mg (n = 6)): 0 n (%)
Any treatment‐emergent AESI, n (%) ([2]; PK-CSF 10 mg (n = 6)): 1 (16.7) n (%)
Any treatment‐emergent SAE, n (%) ([2]; PK-CSF 10 mg (n = 6)): 0 n (%)
Any TEAE, n (%) ([2]; PK-CSF 40 mg (n = 6)): 6 (100.0) n (%)
Any grade ≥3 TEAE, n (%) ([2]; PK-CSF 40 mg (n = 6)): 1 (16.7) n (%)
Any treatment‐emergent AESI, n (%) ([2]; PK-CSF 40 mg (n = 6)): 0 n (%)
Any treatment‐emergent SAE, n (%) ([2]; PK-CSF 40 mg (n = 6)): 1 (16.7) n (%)
ALT increase (AESI), one participant ([2]; day 2): 1.5 ULN
ALT increase (AESI), one participant ([2]; day 7 (end‐of‐study visit)): 2.4 ULN
Any TEAE, n (%) ([3]; MAD 10 mg QD (n = 8)): 4 (50.0) n (%)
Any grade ≥3 TEAE, n (%) ([3]; MAD 10 mg QD (n = 8)): 0 n (%)
Any treatment‐emergent AESI, n (%) ([3]; MAD 10 mg QD (n = 8)): 0 n (%)
Any treatment‐emergent SAE, n (%) ([3]; MAD 10 mg QD (n = 8)): 0 n (%)
Any TEAE, n (%) ([3]; MAD 15 mg BID (n = 8)): 6 (75.0) n (%)
Any grade ≥3 TEAE, n (%) ([3]; MAD 15 mg BID (n = 8)): 0 n (%)
Any treatment‐emergent AESI, n (%) ([3]; MAD 15 mg BID (n = 8)): 1 (12.5) n (%)
Any treatment‐emergent SAE, n (%) ([3]; MAD 15 mg BID (n = 8)): 0 n (%)
Concomitant AST increase, one participant ([3]; MAD 15 mg b.i.d.): 1.43 ULN
ALT increase (AESI), one participant ([3]; MAD 15 mg b.i.d., day 9): 2.29 ULN
ALT increase (AESI), one participant ([3]; MAD 15 mg b.i.d., day 15 (24 h post last dosing)): 2.71 ULN
Any TEAE, n (%) ([3]; MAD 20 mg BID (n = 8)): 4 (50.0) n (%)
Any grade ≥3 TEAE, n (%) ([3]; MAD 20 mg BID (n = 8)): 0 n (%)
Any treatment‐emergent AESI, n (%) ([3]; MAD 20 mg BID (n = 8)): 0 n (%)
Any treatment‐emergent SAE, n (%) ([3]; MAD 20 mg BID (n = 8)): 0 n (%)
Any TEAE, n (%) ([3]; MAD 20 mg QD (n = 8)): 3 (37.5) n (%)
Any grade ≥3 TEAE, n (%) ([3]; MAD 20 mg QD (n = 8)): 0 n (%)
Any treatment‐emergent AESI, n (%) ([3]; MAD 20 mg QD (n = 8)): 0 n (%)
Any treatment‐emergent SAE, n (%) ([3]; MAD 20 mg QD (n = 8)): 0 n (%)
Most common AEs ([5]; all study parts): dizziness (SAD) and headache (PK‐CSF and MAD)
Overall tolerability ([5]; healthy participants, single doses up to 40 mg, repeated doses up to 20 mg b.i.d. for 14 days): generally safe and well‐tolerated
